UHRF1 binding: UHRF1 methyl-DNA binding inhibition. inhibition, % at 4.4 µM. AID 687016. UHRF1 binding to methylated oligo, TR-FRET. 0.75% of 370,000 active;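 note: UHRF1 SRA domain binding a hemimethylated CpG hairpin DNA probe; 0% = median of test compound wells and 100% = reference inhibitor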
MBD2 inh: MBD2-methylated oligo binding inhibition; 0.31% of 370,000 active; Q9UBB5; AID 686964; TR-FRET, MBD2 binding to methylated oligonucleotide; inhibition, % at 4.4 µM; in the data active = inhibition above about 13%
LEDGF integ inh: blocks HIV-1 LEDGF/p75-dependent DNA integration | TR-FRET IN-LEDGF/p75 DNA integration, Eu/Cy5 | inhibition, % at 3.7 µM | 0.64% of 370,000 active;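 active = inhibition above the screen-wide mean plus 3 SD, cut at about 13% in these data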;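 note: signal is the Cy5 over europium emission ratio at 671 and 618 nm; 0% = plate median of compound wells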
TDP2 absorb: blocks human TDP2 phosphodiesterase activity; O95551; recombinant TDP2, T5PNP hydrolysis, p-nitrophenol absorbance 415 nm; inhibition, % at 12.8 µM; 0.34% of 370,000 active;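 active = inhibition above the mean of all tested compounds plus 3 SD, set per campaign, cut at about 25% in these data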;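 note: 0% = DMSO with enzyme and 100% = buffer with substrate but no TDP2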
Target sequence (O95551 whole entry, looked up): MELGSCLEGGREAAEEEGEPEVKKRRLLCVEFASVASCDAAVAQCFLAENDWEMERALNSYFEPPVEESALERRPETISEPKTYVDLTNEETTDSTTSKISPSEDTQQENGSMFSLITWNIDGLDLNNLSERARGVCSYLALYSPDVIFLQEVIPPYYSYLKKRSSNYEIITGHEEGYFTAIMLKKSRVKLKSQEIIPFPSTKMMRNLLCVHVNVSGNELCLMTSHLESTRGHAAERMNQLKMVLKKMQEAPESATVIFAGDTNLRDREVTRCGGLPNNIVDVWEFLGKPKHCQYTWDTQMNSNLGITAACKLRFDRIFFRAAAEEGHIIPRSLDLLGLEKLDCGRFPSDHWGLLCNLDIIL
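Assay system: recombinant human TDP2 / Reagent: T5PNP substrate at 5 mM, a TopII-DNA adduct mimic / Measured by: epi absorbance from released p-nitrophenol / Evaluation: % inhibition relative to enzyme-containing and enzyme-free wells / Control set: enzyme-free and DMSO wells / Replicates: each compound tested once, singlicate / Schedule: enzyme reaction with compound for 2 h at 37 °C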
Rin1 Abl inh: human Rin1-Abl interaction inhibition. 0.4% of 360,000 active. TR-FRET Rin1/Abl binding, biochemical. P00519+Q13671. inhibition, % at 7.35 µM; in the data active = inhibition above about 5%, passing the limit was not always enough
UHRF1 DNA bind: counter-screen for MBD2 inhibitors: human UHRF1 methylated DNA binding inhibitors; shares compounds with MBD2 inh; inhibition, % at 4.4 µM; 25% of 1,000 active; AID 720530; UHRF1 binding to methylated oligonucleotide, TR-FRET;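 note: UHRF1 SRA domain binding a labeled hemimethylated CpG hairpin DNA; 0% = vehicle only and 100% = reference inhibitor with vehicle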
MBD2 confirm: MBD2-DBD methyl-DNA binding inhibition, TR-FRET confirmation. shares compounds with MBD2 inh. 26% of 1,000 active. TR-FRET MBD2-DBD binding to methylated oligonucleotide. AID 720531. inhibition, % at 4.4 µM; in the data active = inhibition above about 14%
Active calls of the source: *. Rows were chosen to be rich in hits. Some 1.9% of all compounds tested hit in one or more screens of this group. Cut-off read from the data, not from the text of the source, unless noted: active = inhibition above about 21%; inactive = the rest.

Results for CCCn1nnc(NC(=O)COc2ccc(Cl)cc2)n1 ?
UHRF1 binding: 23*; MBD2 inh: 14*; LEDGF integ inh: 1; TDP2 absorb: -3; Rin1 Abl inh: 4; UHRF1 DNA bind: 6; MBD2 confirm: 2

What do the screens show for `O=C(CNC(=O)c1ccccc1)OCN1C(=O)c2ccccc2C1=O`?
UHRF1 binding: 2; MBD2 inh: 15*; LEDGF integ inh: -1; TDP2 absorb: 0; Rin1 Abl inh: -2; UHRF1 DNA bind: 8; MBD2 confirm: 4

Results for CCOC(=O)Nc1nc(-c2ccc(Cl)cc2Cl)cs1 ?
UHRF1 binding: 20; MBD2 inh: 13*; LEDGF integ inh: 6; TDP2 absorb: -13; Rin1 Abl inh: 1; UHRF1 DNA bind: 26*; MBD2 confirm: 8

Results for C=C(C)C(=O)Nc1cccc(C2=NOC3(C2)C[C@H](C(N)=O)N(C(=O)c2ccccc2C(=O)c2ccccc2)C3)c1 (some centres not stated) ?
UHRF1 binding: 80*; MBD2 inh: 31*; LEDGF integ inh: 12; TDP2 absorb: -6; Rin1 Abl inh: -2; UHRF1 DNA bind: 67*; MBD2 confirm: 42*

How did Cn1c(=O)c2c(ncn2CC2OCCO2)n(C)c1=O do in these assays?
UHRF1 binding: 1; MBD2 inh: 35*; LEDGF integ inh: -4; TDP2 absorb: 3; Rin1 Abl inh: 0; UHRF1 DNA bind: 8; MBD2 confirm: 2

What do the screens show for `O=Cc1ccc(N2CCN(S(=O)(=O)c3ccc4c(c3)CC(=O)N4)CC2)cc1`?
UHRF1 binding: 8; MBD2 inh: 15*; LEDGF integ inh: 24*; TDP2 absorb: 0; Rin1 Abl inh: -2; UHRF1 DNA bind: 9; MBD2 confirm: 2

How did CCCCOCCCNC(=O)C[C@H]1C[C@@]2(C(=O)OC)C(=C[C@H](C(C)(C)C)O[C@@H]2C)N(Cc2ccco2)C1=O do in these assays?
UHRF1 binding: 1; MBD2 inh: 1; LEDGF integ inh: 3; TDP2 absorb: 1

What do the screens show for `COC(=O)C1CN(C2CCCC2)CCS(=O)(=O)N1Cc1ccccc1` (configuration not stated)?
UHRF1 binding: 3; MBD2 inh: 5; LEDGF integ inh: 1; TDP2 absorb: 2

How did Nn1c(-c2ccc(O)cc2)nnc1-c1ccc(O)cc1 do in these assays?
UHRF1 binding: 2; MBD2 inh: 23*; LEDGF integ inh: 2; TDP2 absorb: -11; Rin1 Abl inh: 0; UHRF1 DNA bind: 5; MBD2 confirm: 3

What do the screens show for `O=C(Nc1ccc(Nc2ccncc2)cc1)c1ccc(Nc2ccnc3ccc([N+](=O)[O-])cc23)cc1`?
UHRF1 binding: 32*; MBD2 inh: 16*; LEDGF integ inh: 0; TDP2 absorb: 8; Rin1 Abl inh: 1; UHRF1 DNA bind: 38*; MBD2 confirm: 34*

What do the screens show for `COC(=O)c1cc(OC)nc(OC)c1`?
UHRF1 binding: 1; MBD2 inh: 1; LEDGF integ inh: -1; TDP2 absorb: 3; Rin1 Abl inh: -2

Results for O=C1[C@@H](C2CC2)[C@@H]2c3ccccc3C=NN2[C@@H]2c3ccccc3C=NN12 ?
UHRF1 binding: 2; MBD2 inh: 2; LEDGF integ inh: 1; TDP2 absorb: -8

What do the screens show for `COc1ccc(N(C(=O)Cc2cccs2)C(C(=O)NC2CCCCC2)c2cccn2C)cc1OC` (configuration not stated)?
UHRF1 binding: -4; MBD2 inh: -9; LEDGF integ inh: -4; TDP2 absorb: -2; Rin1 Abl inh: -1

Results for Cc1cccc(N2CC(C(=O)Nc3cccc(S(=O)(=O)N4CCCCC4)c3)CC2=O)c1C (configuration not stated) ?
UHRF1 binding: 4; MBD2 inh: 81*; LEDGF integ inh: 0; TDP2 absorb: -15; Rin1 Abl inh: 4; UHRF1 DNA bind: 4; MBD2 confirm: 1

Results for COc1ccc(S(=O)(=O)N2CCN(C(=O)CCc3c[nH]c4ccccc34)CC2)cc1 ?
UHRF1 binding: 2; MBD2 inh: 48*; LEDGF integ inh: -6; TDP2 absorb: 13; Rin1 Abl inh: -3; UHRF1 DNA bind: 6; MBD2 confirm: 5

Results for COC(=O)[C@]12C[C@H](CC(=O)NCC34CC5CC(CC(C5)C3)C4)C(=O)N(Cc3ccc(Cl)cc3Cl)C1=C[C@H](C1CCCC1)O[C@@H]2C ?
UHRF1 binding: -1; MBD2 inh: 1; LEDGF integ inh: 6; TDP2 absorb: -10

Results for Cc1ccc(S(=O)(=O)N2CCOCC2)cc1NC(=O)Cn1c(=O)ccn(Cc2ccccc2)c1=O ?
UHRF1 binding: -3; MBD2 inh: 14*; LEDGF integ inh: 1; TDP2 absorb: 9; Rin1 Abl inh: -1; UHRF1 DNA bind: 7; MBD2 confirm: 1

Results for CC1=CC(=O)C(C(C)C)=C/C1=N\OS(=O)(=O)c1ccccc1 ?
UHRF1 binding: 0; MBD2 inh: 1; LEDGF integ inh: -1; TDP2 absorb: 2

How did Cc1[nH]c(=O)[nH]c(=O)c1S(=O)(=O)Nc1ccc(S(N)(=O)=O)cc1 do in these assays?
UHRF1 binding: 5; MBD2 inh: -4; LEDGF integ inh: 2; TDP2 absorb: 1; Rin1 Abl inh: 1

Results for Cc1ccc(S(=O)(=O)n2cnc3cc([N+](=O)[O-])ccc32)cc1C ?
UHRF1 binding: 1; MBD2 inh: 14*; LEDGF integ inh: 3; TDP2 absorb: -3; Rin1 Abl inh: 0; UHRF1 DNA bind: 6; MBD2 confirm: 4

How did Cc1ccc(-n2c(SCC(=O)Nc3cccc4ccccc34)nnc2-c2ccccc2)cc1 do in these assays?
UHRF1 binding: -2; MBD2 inh: 2; LEDGF integ inh: 4; TDP2 absorb: 3

Results for CS(=O)(=O)c1ccc(C2=C(c3ccccc3)C(=O)OC2)cc1 ?
UHRF1 binding: 34*; MBD2 inh: 33*; LEDGF integ inh: 3; TDP2 absorb: 0; Rin1 Abl inh: -1; UHRF1 DNA bind: 46*; MBD2 confirm: 45*

Results for COC(=O)c1ccc(OCc2cc(=O)n3ccsc3n2)cc1 ?
UHRF1 binding: -3; MBD2 inh: 13*; LEDGF integ inh: 4; TDP2 absorb: -2; Rin1 Abl inh: 0; UHRF1 DNA bind: 11; MBD2 confirm: 6

Results for Cc1ccc(C2NC(=S)NC3=C2C(=O)CCC3)cc1 (configuration not stated) ?
UHRF1 binding: 24*; MBD2 inh: 14*; LEDGF integ inh: -3; TDP2 absorb: 2; Rin1 Abl inh: -5; UHRF1 DNA bind: 1; MBD2 confirm: 2

How did Cn1c(SCC(=O)c2c(N)n(C)c(=O)n(C)c2=O)nnc1-c1ccccc1F do in these assays?
UHRF1 binding: 2; MBD2 inh: 32*; LEDGF integ inh: 0; TDP2 absorb: 2; Rin1 Abl inh: 2; UHRF1 DNA bind: -3; MBD2 confirm: 0
